Bioassay records from PubChem.
Rows were chosen to be rich in hits. Some 2.9% of all compounds tested hit in one or more screens of this group.
DENV2 CPE – protects cells from dengue virus 2 cytopathic effect. DENV2-infected cells, cytopathic effect rescue, plate reader. CPE inhibition, % at 9.99 µM. 1.7% of 350,000 active. AID 651640; in the data active = CPE inhibition above about 20%, passing the limit was not always enough; tested in BHK-21 cells
CAL PDZ FP-1 – CAL PDZ (human) peptide binding inhibition. Q9HD26. AID 602252. inhibition, % at 24.9 µM. 0.92% of 300,000 active. purified CAL PDZ, TMR-peptide fluorescence polarization, 1 h;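 active = mean inhibition of at least 30% with at least half of replicates also reaching 30%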
ERAP1 inh – blocks human ERAP1 aminopeptidase activity; recombinant ERAP1, Leu-AMC fluorescence, 60 min; inhibition, % at 10.7 µM; 0.15% of 340,000 active; AID 652197;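 active = mean replicate inhibition of at least 30%, or all replicates individually reaching that 30% level; inactive = mean below 30% and not every replicate reaching it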
Target sequence (Q9NZ08 whole entry, looked up): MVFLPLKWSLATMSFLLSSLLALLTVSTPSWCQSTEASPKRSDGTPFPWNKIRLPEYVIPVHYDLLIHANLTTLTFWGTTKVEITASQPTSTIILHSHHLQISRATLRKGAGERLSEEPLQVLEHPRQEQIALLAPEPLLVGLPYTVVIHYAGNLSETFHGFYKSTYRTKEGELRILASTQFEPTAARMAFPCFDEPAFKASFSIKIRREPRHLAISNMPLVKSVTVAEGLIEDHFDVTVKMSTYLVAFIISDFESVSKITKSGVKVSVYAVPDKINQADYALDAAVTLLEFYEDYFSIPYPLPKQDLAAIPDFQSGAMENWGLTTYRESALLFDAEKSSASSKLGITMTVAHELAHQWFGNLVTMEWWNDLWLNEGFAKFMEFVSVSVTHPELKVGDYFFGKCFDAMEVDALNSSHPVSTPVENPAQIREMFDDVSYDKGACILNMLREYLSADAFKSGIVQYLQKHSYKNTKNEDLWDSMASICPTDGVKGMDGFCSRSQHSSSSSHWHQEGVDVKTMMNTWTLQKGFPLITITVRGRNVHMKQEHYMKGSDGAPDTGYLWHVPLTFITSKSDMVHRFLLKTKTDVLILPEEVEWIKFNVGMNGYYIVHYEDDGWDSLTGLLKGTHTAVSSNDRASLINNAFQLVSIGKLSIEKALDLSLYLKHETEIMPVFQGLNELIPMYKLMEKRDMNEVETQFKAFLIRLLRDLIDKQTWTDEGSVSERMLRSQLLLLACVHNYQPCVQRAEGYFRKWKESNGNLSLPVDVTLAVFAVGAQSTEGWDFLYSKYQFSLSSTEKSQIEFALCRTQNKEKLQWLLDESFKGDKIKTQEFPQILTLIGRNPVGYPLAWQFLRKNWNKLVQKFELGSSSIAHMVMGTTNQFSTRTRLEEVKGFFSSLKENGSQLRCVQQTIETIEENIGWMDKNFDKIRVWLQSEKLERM
CAL PDZ FP-2 – inhibitors of human CAL PDZ peptide binding; 0.02% of 330,000 active; AID 504414; inhibition, % at 20 µM; purified CAL PDZ, TMR-peptide fluorescence polarization, 1 h; Q9HD26;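 active = highest replicate inhibition of at least 40%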
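Control set: unlabelled peptide and DMSO controls / Material: purified CerCALP PDZ construct / Timing: 1 h incubation at room temperature before polarization reading / Doses: 20 µM, one dose / Detection: fluorescence polarization (mP)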
SIRT5 block – inhibitors of human sirtuin-5 desuccinylase. inhibition, % at 15 µM. Purified SirT5, succinyl-peptide AMC, trypsin-coupled fluorescence. AID 652115. Q9NXA8. 1.1% of 330,000 active; in the data active = inhibition above about 15%
S100A4 MyoIIA – blocks human S100A4 binding to myosin IIA peptide; inhibition, % at 10.7 µM; S100A4/TAMRA-MyoIIA peptide fluorescence polarization; 0.14% of 360,000 active; AID 652163;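 active = mean inhibition of at least 70% across replicates, with every replicate also reaching that level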
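Test system: S100A4 monomer protein; Medium: HEPES pH 7.2 with CaCl2, KCl, NaCl, DTT, Triton; Probe or stimulus: TAMRA-labelled myosin IIA heavy-chain peptide probe, 5 nM; Doses: one dose per compound; Times: polarization read 5 min after assay mix addition, stable 5–60 min; Benchmarks: neutral control DMSO, positive control TFP.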
Large screens that a line does not name were inactive; ! = a repeat was not active.

CC(C)CC(NS(=O)(=O)c1ccc2[nH]c(=O)c(=O)[nH]c2c1)C(=O)O (stereo unspecified)	none
COc1ccc(-c2cc(N)n(S(=O)(=O)c3ccc(C)cc3)n2)c(OC)c1	DENV2 CPE 22 (no result: CAL PDZ FP-1)
C[C@@H]1CN([C@@H](C)CO)C(=O)c2cc(NC(=O)CCCN(C)C)ccc2O[C@@H](C)CCCCO[C@H]1CN(C)CC1CCCCC1	none (no result: CAL PDZ FP-1, CAL PDZ FP-2)
CN(C)C(=O)c1cccc(-c2ccc([C@H]3[C@@H](CO)N4CCCCN(S(C)(=O)=O)C[C@@H]34)cc2)c1	SIRT5 block 41 (no result: CAL PDZ FP-1, CAL PDZ FP-2)
C[C@@H](NC(=O)c1nc[nH]c1C(=O)N(C)Cc1ccccc1)c1ccccc1	DENV2 CPE 35 (no result: SIRT5 block)
CCCNC(=O)[C@H]1[C@H](CO)[C@H]2Cn3c(ccc(C4=CCCC4)c3=O)[C@@H]1N2CCC(F)(F)F	none (no result: CAL PDZ FP-1, CAL PDZ FP-2)
COc1cccc2c1C(=O)c1c(O)c3c(c(O)c1C2=O)C[C@@](O)(C(C)=O)C[C@@H]3O[C@H]1C[C@H](N)[C@H](O)[C@H](C)O1	S100A4 MyoIIA active
COc1ccc2c3c([nH]c2c1)[C@H](CO)N(Cc1ccccc1)CC31CCN(C(=O)Cc2ccccc2)CC1	none (no result: CAL PDZ FP-1, ERAP1 inh, CAL PDZ FP-2, SIRT5 block, S100A4 MyoIIA)
CC(C)NC(=O)N(C)C[C@@H]1OCc2cnnn2CCCC(=O)N([C@@H](C)CO)C[C@@H]1C	none (no result: CAL PDZ FP-1, CAL PDZ FP-2)
COc1ccc(S(=O)(=O)N(C)C[C@@H]2OCCCC[C@H](C)Oc3ccc(NC(=O)Cc4ccccc4)cc3C(=O)N([C@H](C)CO)C[C@@H]2C)cc1	none (no result: CAL PDZ FP-1, CAL PDZ FP-2)
CN(C)C(=O)c1ccc(-c2ccc([C@@H]3[C@H](CO)N4CCCCN(CC5CCOCC5)C[C@@H]34)cc2)cc1	none (no result: CAL PDZ FP-1, CAL PDZ FP-2)
CCOC(=O)[C@]12CCC=C1N(Cc1cccc3ccccc13)C(=O)[C@H](CC(=O)N1CCCC1)C2	DENV2 CPE 37 (no result: CAL PDZ FP-1, CAL PDZ FP-2)
O=C(Nc1ccc(S(=O)(=O)Nc2ncccn2)cc1)c1cccc([N+](=O)[O-])c1	DENV2 CPE 71 (no result: CAL PDZ FP-1, CAL PDZ FP-2)
Oc1ccc(C[C@H]2CNC(=S)N2CC2CCCN2C[C@H](Cc2ccc(O)cc2)N2C[C@H](Cc3ccc(O)cc3)N(CC3CCCCCC3)C2=S)cc1 (stereo partly specified)	SIRT5 block 17 (no result: ERAP1 inh)
CC(C)c1cn([C@H]2C[C@@H]3O[C@@H](CO)CC[C@@H]3O[C@@H]2CCc2ccc(-c3ccccc3)cc2)nn1	none (no result: CAL PDZ FP-1, CAL PDZ FP-2)
OC[C@@H]1CC[C@@H]2O[C@H](CCc3ccc(-c4ccc(F)cc4)cc3)[C@@H](n3cc(C4CC4)nn3)C[C@@H]2O1	none (no result: CAL PDZ FP-1, CAL PDZ FP-2)
Cc1noc(C)c1NC(=O)Nc1ccc2c(c1)C(=O)N([C@H](C)CO)C[C@H](C)[C@H](CN(C)C(=O)Nc1ccc(F)cc1)OCCCC[C@H](C)O2	none (no result: CAL PDZ FP-1, CAL PDZ FP-2)
CCOC(=O)N(C)C[C@@H]1OCc2cnnn2CCCC(=O)N([C@@H](C)CO)C[C@@H]1C	DENV2 CPE 70! (no result: CAL PDZ FP-1, CAL PDZ FP-2)
C[C@@H]1CN([C@@H](C)CO)S(=O)(=O)c2ccc(-c3ccncc3)cc2O[C@H]1CN(C)C(=O)CC1CC1	DENV2 CPE 85 (no result: CAL PDZ FP-1, CAL PDZ FP-2)
CC(C)C[C@@H]1COc2cc(N3CCCC3)ccc2S(=O)(=O)N1	none (no result: CAL PDZ FP-1, CAL PDZ FP-2)
COc1ccccc1NC(=O)Nc1ccc2c(c1)C(=O)N(C)C[C@@H](OC)[C@@H](C)CN[C@@H](C)CO2	none (no result: CAL PDZ FP-1, ERAP1 inh, CAL PDZ FP-2, S100A4 MyoIIA)
CCc1ccc(OCC(O)CN2CCN(c3ccccc3)CC2)cc1 (stereo unspecified)	DENV2 CPE 83 (no result: SIRT5 block)
Cc1ccc(NC(=O)CSC(C)C(=O)OCC(=O)N2CCN(C(=O)c3ccco3)CC2)cc1 (stereo unspecified)	DENV2 CPE 86
C[C@@H]1CN([C@@H](C)CO)C(=O)c2cc(NC(=O)Nc3ccccc3)ccc2O[C@@H]1CN(C)Cc1ccc2c(c1)OCO2	none (no result: CAL PDZ FP-1, CAL PDZ FP-2)
Cc1c(N)cc(S(=O)(=O)O)cc1NC(=O)c1cccc([N+](=O)[O-])c1	SIRT5 block 28
Cc1noc(C)c1NC(=O)N(C)C[C@@H]1Oc2ccc(NC(=O)Nc3ccc(F)cc3)cc2CC(=O)N([C@@H](C)CO)C[C@@H]1C	none (no result: CAL PDZ FP-1, CAL PDZ FP-2)
COc1cccc(-c2ccc([C@H]3[C@H]4CN(CC5CC5)CCCCN4[C@H]3CO)cc2)c1	none (no result: CAL PDZ FP-1, CAL PDZ FP-2)
Cc1noc(C)c1NC(=O)N[C@H]1C=C[C@H](CC(=O)Nc2ccccc2)O[C@@H]1CO	none (no result: CAL PDZ FP-1, CAL PDZ FP-2)
CCOC(=O)CC1(C)OCC(C[N+]2(C)CCCCC2)O1 (stereo unspecified)	ERAP1 inh 96
C[C@H](CO)N1C[C@H](C)[C@H](CN(C)Cc2ccccc2)Oc2c(NS(=O)(=O)c3ccc(Cl)cc3)cccc2C1=O	none (no result: CAL PDZ FP-1, CAL PDZ FP-2)
NC(=NCCc1ccc(Cl)cc1)NS(=O)(=O)c1ccc(F)cc1	CAL PDZ FP-1 46 (no result: DENV2 CPE, ERAP1 inh, SIRT5 block, S100A4 MyoIIA)
OC[C@H]1CC[C@@H]2O[C@H](CCc3ccc(-c4ccccc4)cc3)[C@@H](n3cc(C4CC4)nn3)C[C@@H]2O1	DENV2 CPE 53 (no result: CAL PDZ FP-1, CAL PDZ FP-2)
O=C(CC1CC1)N1[C@H](CO)[C@H](c2ccccc2)C12CN(S(=O)(=O)c1ccccc1)C2	none (no result: CAL PDZ FP-1, CAL PDZ FP-2)
COc1ccccc1-c1cccc([C@@H]2C[C@H]3[C@H](CON3C)CN2C(=O)CCc2ccccc2)c1	SIRT5 block 17
Cc1ccc(S(=O)(=O)Nc2ccc3c(c2)CC(=O)N([C@@H](C)CO)C[C@H](C)[C@@H](CN(C)C(=O)NC2CCCCC2)O3)cc1	none (no result: CAL PDZ FP-1, CAL PDZ FP-2)
COc1ccc(C(=O)N2CCCC(CCC(=O)NCc3ccc(F)c(F)c3)C2)cc1F (stereo unspecified)	none
